This is an account of results in ChEMBL document CHEMBL3352548, “Small-molecule suppression of β-lactam resistance in multidrug-resistant gram-negative pathogens” (J Med Chem, 2014).

In series [1] the test system is Acinetobacter baumannii. Briefly: Antibacterial activity against Acinetobacter baumannii ATCC BAA-1605 assessed as meropenem MIC at 15 uM after 6 hrs in presence of 10% bovine plasma by time kill assay (Rvb meropenem MIC in absence of plasma= 32 ug/ml). The class given is functional. As to conditions: ATCC BAA-1605, 6 h. In a few lines:
(§1)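 Meropenem MIC against A. baumannii BAA-1605 in CAMHB containing 10% bovine plasma, with compound held at fixed 15, 20, 25 or 30 μM. Parallel runs were done in CAMHB without plasma.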

Series [2] deals with Acinetobacter baumannii. The series is described as follows: Antibacterial activity against Acinetobacter baumannii ATCC BAA-1605 assessed as reduction in CFU at 15 uM after 6 hrs by time kill assay in presence of 4 ug/ml meropenem. The class given is functional. In a few lines:
(§2)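 Time-kill: cultures were grown at 37 °C with shaking with compound (15 μM for BAA-1605, 60 μM for PA53), meropenem (1–32 μg/mL for BAA-1605, 1–64 μg/mL for PA53), or both. Samples taken at 2, 4, 6, 8 and 24 h were serially diluted in CAMHB, plated on nutrient agar, incubated overnight at 37 °C, and colonies counted.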

The subject of series [3] is Acinetobacter baumannii. The series is described as follows: Antibacterial activity against Acinetobacter baumannii ATCC BAA-1605 assessed as fold reduction in meropenem MIC at 15 uM after 16 hrs by microdilution method. The class given is functional. In a few lines:
(§3)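 MIC of each compound alone was determined first. Antibiotic MICs (imipenem or meropenem for A. baumannii; ceftazidime or meropenem for P. aeruginosa) were then measured with compound at fixed sub-MIC concentrations. Fold reduction is MIC without compound divided by MIC with compound.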

Series [4] concerns Acinetobacter baumannii. The series is described as follows: Antibacterial activity against Acinetobacter baumannii ATCC BAA-1605 assessed as reduction in CFU at 15 uM after 6 hrs by time kill assay. The class given is functional. A digest of the protocol: as §2
Series [5] in a line: Cytotoxicity against human HaCaT cells after 12 to 18 hrs by MTT assay. It is filed as cell-based. The conditions noted are these: read-out: TCID50. In a few lines:
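HaCaT keratinocytes were grown in 10% FBS–DMEM with penicillin/streptomycin, seeded at 8 × 10^4 cells/mL and grown overnight to 90% confluence. Serial dilutions (2.5 mM to 1.22 μM, duplicate) were applied overnight. MTT was added for 4 h in the dark, then SDS/HCl solubilizer for 12–18 h. Absorbance was read at 550 nm against a 670 nm reference.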

For series [6], the system named is Pseudomonas aeruginosa. The series is described as follows: Antibacterial activity against Pseudomonas aeruginosa PA53 assessed as complete inhibition of bacterial growth after 16 hrs by microdilution method. The class given is functional. As to conditions: PA53, 16 h. A digest of the protocol:
as §3

Series [7] has as its system Acinetobacter baumannii. The series is described as follows: Antibacterial activity against Acinetobacter baumannii ATCC BAA-1605 assessed as fold reduction in imipenem MIC at 15 uM after 16 hrs by microdilution method. The class given is functional. A digest of the protocol: as §3
The test system of series [8] is Acinetobacter baumannii. Briefly: Antibacterial activity against Acinetobacter baumannii ATCC BAA-1605 assessed as cell death at 15 uM after 16 hrs by checkerboard assay in presence of 10% bovine plasma. The class given is functional. The conditions noted are these: ATCC BAA-1605, Plasma. A digest of the protocol: (§4)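 A. baumannii BAA-1605 MIC of compound alone, measured in cation-adjusted Mueller–Hinton broth (CAMHB) supplemented with 10% or 50% bovine plasma.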

Series [9] deals with Pseudomonas aeruginosa. Briefly: Antibacterial activity against Pseudomonas aeruginosa PA53 assessed as fold reduction in ceftazidime MIC at 60 uM after 16 hrs by microdilution method. It is filed as functional. A digest of the protocol: as §3
The test system of series [10] is Acinetobacter baumannii. The series is described as follows: Antibacterial activity against Acinetobacter baumannii ATCC BAA-1605 assessed as cell death at 15 uM after 16 hrs by checkerboard assay in presence of meropenem. It is filed as functional. In a few lines:
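Checkerboard in CAMHB with BAA-1605 at 5 × 10^5 CFU/mL. Compound and meropenem were each serially two-fold diluted along perpendicular axes, with one […] row and column giving each agent's MIC alone. ΣFIC = (combination MIC/MIC alone) for compound plus the same for antibiotic. ≤0.5 was taken as synergy, 0.5–2 as indifference, ≥2 as antagonism.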

A short description of series [11]: Hemolytic activity in sheep red blood cells up to 400 uM by UV spectrophotometry. The class given is ADME, cell-based, Ovis aries. As to conditions: erythrocyte. A digest of the protocol:
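Mechanically defibrinated sheep blood cells were washed three times by centrifugation in PBS and diluted 10-fold. Compound in PBS was added and samples shaken at 200 rpm for 1 h at 37 °C. Supernatant was diluted 40-fold in water and read at 540 nm. PBS served as zero-lysis control and 1% Triton X as 100% lysis control.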

Series [12] concerns Acinetobacter baumannii. Briefly: Antibacterial activity against Acinetobacter baumannii ATCC BAA-1605 assessed as reduction in CFU at 15 uM after 6 hrs by time kill assay in presence of 1 ug/ml meropenem. It is filed as functional. In a few lines:
as §2

In series [13] the test system is Acinetobacter baumannii. The series is described as follows: Antibacterial activity against Acinetobacter baumannii ATCC BAA-1605 assessed as meropenem MIC at 20 uM after 6 hrs in presence of 10% bovine plasma by time kill assay (Rvb meropenem MIC in absence of plasma= 4 ug/ml). It is filed as functional. The conditions noted are these: ATCC BAA-1605, 6 h. A digest of the protocol: as §1

The test system of series [14] is Pseudomonas aeruginosa. Briefly: Antibacterial activity against Pseudomonas aeruginosa PA53 assessed as reduction in CFU at 60 uM after 6 hrs by time kill assay in presence of 1 ug/ml meropenem. The class given is functional. A digest of the protocol:
as §2

In series [15] the test system is Pseudomonas aeruginosa. Briefly: Antibacterial activity against Pseudomonas aeruginosa PA53 assessed as reduction in CFU at 60 uM after 6 hrs by time kill assay. It is filed as functional. A digest of the protocol:
as §2

Series [16] has as its system Acinetobacter baumannii. The series is described as follows: Antibacterial activity against Acinetobacter baumannii ATCC BAA-1605 assessed as meropenem MIC at 25 uM after 6 hrs in presence of 10% bovine plasma by time kill assay (Rvb meropenem MIC in absence of plasma= 2 ug/ml). The class given is functional. The conditions noted are these: ATCC BAA-1605, 6 h. In a few lines:
as §1

For series [17], the system named is Acinetobacter baumannii. The series is described as follows: Antibacterial activity against Acinetobacter baumannii ATCC BAA-1605 assessed as cell death at 15 uM after 16 hrs by checkerboard assay in presence of 50% bovine plasma. The conditions noted are these: ATCC BAA-1605, Plasma. The class given is functional. A digest of the protocol: as §4
Series [18] relates to Acinetobacter baumannii. Briefly: Antibacterial activity against Acinetobacter baumannii ATCC BAA-1605 assessed as meropenem MIC at 30 uM after 6 hrs in presence of 10% bovine plasma by time kill assay (Rvb meropenem MIC in absence of plasma= 0.5 ug/ml). The class given is functional. The conditions noted are these: ATCC BAA-1605, 6 h. In a few lines: as §1
The test system of series [19] is Pseudomonas aeruginosa. The series is described as follows: Antibacterial activity against Pseudomonas aeruginosa PA53 assessed as fold reduction in meropenem MIC at 60 uM after 16 hrs by microdilution method. It is filed as functional. A digest of the protocol:
as §3

Series [20] concerns Pseudomonas aeruginosa. The series is described as follows: Antibacterial activity against Pseudomonas aeruginosa PA53 assessed as reduction in CFU at 60 uM after 6 hrs by time kill assay in presence of 4 ug/ml meropenem. It is filed as functional. In a few lines: as §2
The test system of series [21] is Acinetobacter baumannii. The series is described as follows: Antibacterial activity against Acinetobacter baumannii ATCC BAA-1605 assessed as complete inhibition of bacterial growth after 16 hrs by microdilution method. It is filed as functional. The conditions noted are these: ATCC BAA-1605, 16 h. In a few lines: as §3

Take `Cl.Nc1nc(-c2ccc(NC(=O)c3cc(Cl)cc(Cl)c3)cc2)c[nH]1`: the MIC in [1] is 32 µg/mL; in series [6] it was above 200 µM; in series [8], 50 µM; in series [13] it was 16 µg/mL; in series [16] it was 8 µg/mL; in series [17], 200 µM. Further, the minimal inhibitory concentration (MIC) in series [18] was 0.5 µg/mL; in series [21] it was 50 µM. Besides, the “fold change (FC)” value in series [2] was found to be 4; in series [3], 8; in [4], 2.53; in [7], 8; in series [9], 16; in [12], 4. Further, the “fold change (FC)” value in [14] stood at 3.2; in series [15], 2.49; in series [19] it was 8; in [20] it was 3.2. Moreover, the CC50 in series [5] came to 387 µM. Moreover, in series [10], the “fractional inhibitory concentration index (FICI)” value turned out to be 0.375. For the same compound, the Activity entry in [11] is reported as “Non-toxic”.
